# pKi: −log10 of the molar value.
# Tests used:
# Homo sapiens [1] = species on record: Homo sapiens; assay: Selectivity ratio of Ki for human kappa opioid receptor to Ki for human mu opioid receptor
# [2] = target: Kappa-type opioid receptor (Homo sapiens, UniProt P41145); assay: Displacement of [3H]U69593 from human kappa opioid receptor expressed in CHO cells; type: cell-based
# [3] = target: Delta-type opioid receptor (Homo sapiens, UniProt P41143); assay: Displacement of [3H]naltrindole from human delta opioid receptor expressed in CHO cells; type: cell-based
# Sequence of Delta-type opioid receptor (P41143 whole entry): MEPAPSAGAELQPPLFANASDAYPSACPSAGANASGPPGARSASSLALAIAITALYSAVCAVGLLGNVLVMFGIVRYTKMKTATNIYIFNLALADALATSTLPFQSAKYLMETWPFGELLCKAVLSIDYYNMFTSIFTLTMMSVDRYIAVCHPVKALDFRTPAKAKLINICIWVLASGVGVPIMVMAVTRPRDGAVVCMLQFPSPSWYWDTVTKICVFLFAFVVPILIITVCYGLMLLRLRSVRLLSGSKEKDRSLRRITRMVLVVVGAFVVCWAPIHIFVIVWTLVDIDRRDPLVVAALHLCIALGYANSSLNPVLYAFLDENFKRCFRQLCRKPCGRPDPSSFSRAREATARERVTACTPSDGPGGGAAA
# Summary of the method: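 CHO cells stably expressing a single human opioid receptor were grown in DMEM with 10% FBS and penicillin/streptomycin at 37 °C in 5% CO2. Their membranes were incubated with radioligand and 12 concentrations of test compound at 25 °C in 50 mM Tris-HCl, pH 7.5.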
# Homo sapiens [4] = species on record: Homo sapiens; assay: Selectivity ratio of Ki for human delta opioid receptor to Ki for human mu opioid receptor
# Mu-type opioid receptor = Mu-type opioid receptor (Homo sapiens, UniProt P35372); assay: Displacement of [3H]DAMGO from human mu opioid receptor expressed in CHO cells; type: cell-based
# Sequence of Mu-type opioid receptor (P35372 whole entry): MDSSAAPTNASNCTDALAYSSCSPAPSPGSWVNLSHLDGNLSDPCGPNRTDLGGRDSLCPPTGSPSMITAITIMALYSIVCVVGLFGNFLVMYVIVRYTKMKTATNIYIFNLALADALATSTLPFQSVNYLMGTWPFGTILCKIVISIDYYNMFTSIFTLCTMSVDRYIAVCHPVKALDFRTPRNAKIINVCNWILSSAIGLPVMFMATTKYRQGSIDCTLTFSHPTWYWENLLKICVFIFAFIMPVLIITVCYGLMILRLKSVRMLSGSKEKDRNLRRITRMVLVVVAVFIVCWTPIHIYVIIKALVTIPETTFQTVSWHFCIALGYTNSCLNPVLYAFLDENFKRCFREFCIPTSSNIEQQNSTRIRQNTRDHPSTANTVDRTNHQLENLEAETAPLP
# Sequence of Kappa-type opioid receptor (P41145 whole entry): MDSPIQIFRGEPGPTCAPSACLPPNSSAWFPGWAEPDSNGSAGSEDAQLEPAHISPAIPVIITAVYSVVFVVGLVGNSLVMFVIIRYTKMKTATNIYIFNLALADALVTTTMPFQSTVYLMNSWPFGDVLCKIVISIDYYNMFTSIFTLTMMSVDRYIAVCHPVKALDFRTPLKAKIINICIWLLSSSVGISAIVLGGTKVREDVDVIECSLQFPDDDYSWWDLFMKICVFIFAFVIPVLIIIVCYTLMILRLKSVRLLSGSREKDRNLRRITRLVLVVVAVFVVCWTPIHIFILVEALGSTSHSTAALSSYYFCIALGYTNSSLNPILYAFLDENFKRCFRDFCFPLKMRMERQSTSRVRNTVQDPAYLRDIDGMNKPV
Structure (SMILES),Ratio Ki (Homo sapiens [1]),pKi [2],pKi [3],Ratio Ki (Homo sapiens [4]),pKi (Mu-type opioid receptor)
c1ccc(Nc2ccc3c(c2)[C@@]24CCCC[C@H]2[C@@H](C3)N(CC2CC2)CC4)cc1,0.5,10.33,8.27,68,10.10
Ic1ccc(CNc2ccc3c(c2)[C@@]24CCCC[C@H]2[C@@H](C3)N(CC2CCC2)CC4)cc1,1.1,8.24,6.72,35,8.27
NCc1cc2c(cc1O)[C@@]13CCCC[C@H]1[C@@H](C2)N(CC1CCC1)CC3,0.5,6.85,< 5.00,,6.54
CN1CC[C@]23CCCC[C@H]2[C@H]1Cc1cc2c(cc13)OCN(Cc1ccccc1)C2,3,6.51,< 5.00,,6.96
COc1ccc(CNc2ccc3c(c2)[C@@]24CCCC[C@H]2[C@@H](C3)N(CC2CC2)CC4)cc1,2,9.29,7.70,65,9.51
Oc1cc2c(cc1CNCCCCNCc1cc3c(cc1O)[C@@]14CCCC[C@H]1[C@@H](C3)N(CC1CCC1)CC4)C[C@@H]1[C@@H]3CCCC[C@]23CCN1CC1CCC1,0.7,8.31,6.72,28,8.17
O=C(Nc1ccccc1)Nc1ccc2c(c1)[C@@]13CCCC[C@H]1[C@@H](C2)N(CC1CC1)CC3,0.5,8.80,7.80,4,8.41
O=C(Nc1ccc(I)cc1)Oc1ccc2c(c1)[C@@]13CCCC[C@H]1[C@@H](C2)N(CC1CC1)CC3,1,9.22,7.84,24,9.24
Oc1cc2c(cc1C(O)CCCCCCCCCCC(O)c1cc3c(cc1O)[C@@]14CCCC[C@H]1[C@@H](C3)N(CC1CCC1)CC4)C[C@@H]1[C@@H]3CCCC[C@]23CCN1CC1CCC1 (mixture of isomers),1,7.51,6.14,24,7.46
c1ccc(Nc2ccc3c(c2)[C@@]24CCCC[C@H]2[C@@H](C3)N(CC2CCC2)CC4)cc1,1,8.82,7.41,2,8.77
CN1CC[C@]23CCCC[C@H]2[C@H]1Cc1ccc(OC(=O)Nc2ccc(I)cc2)cc13,15,8.28,6.80,4,9.47
COc1ccc(Nc2ccc3c(c2)[C@@]24CCCC[C@H]2[C@@H](C3)N(CC2CC2)CC4)cc1,1,10.52,8.77,65,10.59
O/N=C\c1cc2c(cc1O)[C@@]13CCCC[C@H]1[C@@H](C2)N(CC1CCC1)CC3,0.16,,,47,
O=C(CCCCC(=O)NCc1cc2c(cc1O)[C@@]13CCCC[C@H]1[C@@H](C2)N(CC1CCC1)CC3)NCc1cc2c(cc1O)[C@@]13CCCC[C@H]1[C@@H](C2)N(CC1CCC1)CC3,1,7.52,,21,7.44
Ic1ccc(CNc2ccc3c(c2)[C@@]24CCCC[C@H]2[C@@H](C3)N(CC2CC2)CC4)cc1,,9.10,7.47,,9.15
COc1ccc(Nc2ccc3c(c2)[C@@]24CCCC[C@H]2[C@@H](C3)N(CC2CCC2)CC4)cc1,1,9.23,7.72,3,9.21
CCC(O)c1cc2c(cc1O)[C@@]13CCCC[C@H]1[C@@H](C2)N(CC1CCC1)CC3 (mixture of isomers),0.3,7.14,< 5.00,,6.74
OCc1cc2c(cc1O)[C@@]13CCCC[C@H]1[C@@H](C2)N(CC1CCC1)CC3,0.25,7.07,< 5.00,,6.44

Structure (SMILES),Ratio Ki (Homo sapiens [1]),pKi [2],pKi [3],Ratio Ki (Homo sapiens [4]),pKi (Mu-type opioid receptor)
CN1CC[C@]23CCCC[C@H]2[C@H]1Cc1ccc(NC(=O)Nc2ccccc2)cc13,31,6.47,6.49,29,7.96
O=C(Nc1ccc(I)cc1)Oc1ccc2c(c1)[C@@]13CCCC[C@H]1[C@@H](C2)N(CC1CCC1)CC3,1,9.00,7.17,68,8.96
CN1CC[C@]23CCCC[C@H]2[C@H]1Cc1cc(CNCc2ccccc2)c(O)cc13,2,6.42,< 5.00,,6.72
CCN(CCCCCCN(CC)Cc1cc2c(cc1O)[C@@]13CCCC[C@H]1[C@@H](C2)N(CC1CCC1)CC3)Cc1cc2c(cc1O)[C@@]13CCCC[C@H]1[C@@H](C2)N(CC1CCC1)CC3,1,7.27,6.15,13,7.19
c1ccc(CNc2ccc3c(c2)[C@@]24CCCC[C@H]2[C@@H](C3)N(CC2CC2)CC4)cc1,1.4,9.47,7.54,112,9.59
CCCCC(O)c1cc2c(cc1O)[C@@]13CCCC[C@H]1[C@@H](C2)N(CC1CCC1)CC3 (mixture of isomers),1,7.89,7.14,6,7.77
Oc1cc2c(cc1CNCCCCCCCCNCc1cc3c(cc1O)[C@@]14CCCC[C@H]1[C@@H](C3)N(CC1CCC1)CC4)C[C@@H]1[C@@H]3CCCC[C@]23CCN1CC1CCC1,2,7.40,6.00,42,7.62
Oc1cc2c(cc1C(O)CCCCC(O)c1cc3c(cc1O)[C@@]14CCCC[C@H]1[C@@H](C3)N(CC1CCC1)CC4)C[C@@H]1[C@@H]3CCCC[C@]23CCN1CC1CCC1 (mixture of isomers),1,7.17,5.80,24,7.13
CN1CC[C@]23CCCC[C@H]2[C@H]1Cc1ccc(NC(=O)Nc2ccc(I)cc2)cc13,16,6.55,6.52,18,7.77
CCCNCc1cc2c(cc1O)[C@@]13CCCC[C@H]1[C@@H](C2)N(CC1CCC1)CC3,1,6.46,< 5.00,,6.48
O=C(Nc1ccc(I)cc1)Nc1ccc2c(c1)[C@@]13CCCC[C@H]1[C@@H](C2)N(CC1CCC1)CC3,0.5,7.55,6.60,4,7.62
c1ccc(CNc2ccc3c(c2)[C@@]24CCCC[C@H]2[C@@H](C3)N(CC2CCC2)CC4)cc1,1.6,8.55,6.89,76,8.77
Oc1cc2c(cc1CNCCCCCCNCc1cc3c(cc1O)[C@@]14CCCC[C@H]1[C@@H](C3)N(CC1CCC1)CC4)C[C@@H]1[C@@H]3CCCC[C@]23CCN1CC1CCC1,0.5,7.43,6.07,12,7.12
Ic1ccc(CN(Cc2ccc(I)cc2)c2ccc3c(c2)[C@@]24CCCC[C@H]2[C@@H](C3)N(CC2CCC2)CC4)cc1,1,7.80,6.02,60,7.80
OCCCCCCCCCCC(O)c1cc2c(cc1O)[C@@]13CCCC[C@H]1[C@@H](C2)N(CC1CCC1)CC3 (mixture of isomers),1,7.59,6.21,23,7.44
COc1ccc(CN(Cc2ccc(OC)cc2)c2ccc3c(c2)[C@@]24CCCC[C@H]2[C@@H](C3)N(CC2CC2)CC4)cc1,2,8.41,6.92,48,8.60
CCN(CCCCN(CC)Cc1cc2c(cc1O)[C@@]13CCCC[C@H]1[C@@H](C2)N(CC1CCC1)CC3)Cc1cc2c(cc1O)[C@@]13CCCC[C@H]1[C@@H](C2)N(CC1CCC1)CC3,0.3,7.36,5.96,7,6.80
O=C(Nc1ccc(I)cc1)Nc1ccc2c(c1)[C@@]13CCCC[C@H]1[C@@H](C2)N(CC1CC1)CC3,0.5,7.92,7.03,4,7.64
